Legend:
[1] = target: T1, 3-hydroxy-3-methylglutaryl-coenzyme A reductase (Rattus norvegicus) (UniProt P51639); assay: In vitro inhibition of solubilized, partially purified rat liver HMG-CoA reductase relative to mevinolin
T1 sequence (whole entry): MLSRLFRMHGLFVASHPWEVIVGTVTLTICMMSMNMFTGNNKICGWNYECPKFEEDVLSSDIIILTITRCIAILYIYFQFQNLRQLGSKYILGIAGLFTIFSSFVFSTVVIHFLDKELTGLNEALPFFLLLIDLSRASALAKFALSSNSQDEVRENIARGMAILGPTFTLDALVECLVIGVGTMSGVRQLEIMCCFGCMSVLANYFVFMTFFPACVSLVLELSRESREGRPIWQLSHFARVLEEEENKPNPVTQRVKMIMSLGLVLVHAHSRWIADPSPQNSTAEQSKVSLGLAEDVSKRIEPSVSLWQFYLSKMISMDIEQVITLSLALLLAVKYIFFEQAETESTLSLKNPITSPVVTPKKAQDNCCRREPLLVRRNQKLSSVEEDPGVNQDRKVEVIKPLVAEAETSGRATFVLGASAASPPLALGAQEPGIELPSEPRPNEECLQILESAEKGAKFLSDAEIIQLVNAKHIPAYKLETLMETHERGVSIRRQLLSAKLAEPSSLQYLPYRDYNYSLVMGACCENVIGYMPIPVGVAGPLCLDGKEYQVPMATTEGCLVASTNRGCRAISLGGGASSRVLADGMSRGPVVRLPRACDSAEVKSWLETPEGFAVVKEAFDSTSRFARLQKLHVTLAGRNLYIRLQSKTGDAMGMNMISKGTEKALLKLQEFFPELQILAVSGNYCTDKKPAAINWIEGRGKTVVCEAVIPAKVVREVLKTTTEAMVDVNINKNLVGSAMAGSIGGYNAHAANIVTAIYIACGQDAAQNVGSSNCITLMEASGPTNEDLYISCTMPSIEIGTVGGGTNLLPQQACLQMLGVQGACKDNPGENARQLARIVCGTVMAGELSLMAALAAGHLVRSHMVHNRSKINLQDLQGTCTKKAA

[2] = target: T2, 3-hydroxy-3-methylglutaryl-coenzyme A reductase (Homo sapiens) (UniProt P04035); assay: Inhibition of cellular HMG-CoA reductase in cultures of hepatic cells (HEP G2, a human hepatoma cell line) relative to mevinolin; format: cell-based
T2 sequence (whole entry): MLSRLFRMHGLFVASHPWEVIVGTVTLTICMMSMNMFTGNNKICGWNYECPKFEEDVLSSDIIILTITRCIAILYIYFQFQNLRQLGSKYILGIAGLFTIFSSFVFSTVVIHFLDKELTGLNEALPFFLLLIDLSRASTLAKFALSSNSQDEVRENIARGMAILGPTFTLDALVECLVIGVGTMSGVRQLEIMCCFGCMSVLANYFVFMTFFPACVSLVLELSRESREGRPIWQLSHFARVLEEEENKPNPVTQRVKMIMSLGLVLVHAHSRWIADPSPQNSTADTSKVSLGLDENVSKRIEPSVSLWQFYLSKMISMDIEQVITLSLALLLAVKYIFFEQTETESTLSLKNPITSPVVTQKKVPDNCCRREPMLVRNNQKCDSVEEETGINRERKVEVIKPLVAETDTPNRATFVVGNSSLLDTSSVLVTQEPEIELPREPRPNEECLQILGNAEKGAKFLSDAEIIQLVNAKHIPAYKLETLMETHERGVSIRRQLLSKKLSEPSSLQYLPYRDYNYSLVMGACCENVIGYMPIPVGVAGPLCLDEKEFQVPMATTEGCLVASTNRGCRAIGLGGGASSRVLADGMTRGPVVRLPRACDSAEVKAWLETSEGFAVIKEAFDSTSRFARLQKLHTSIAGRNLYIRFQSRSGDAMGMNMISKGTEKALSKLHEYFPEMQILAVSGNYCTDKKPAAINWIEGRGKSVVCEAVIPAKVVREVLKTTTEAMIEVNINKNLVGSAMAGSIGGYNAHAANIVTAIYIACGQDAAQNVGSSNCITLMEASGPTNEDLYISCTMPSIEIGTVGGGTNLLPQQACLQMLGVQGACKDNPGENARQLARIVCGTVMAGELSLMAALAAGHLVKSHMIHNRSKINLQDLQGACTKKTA
Method in brief: (§1)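 HEP G2 human hepatoma cells in culture; cellular HMG-CoA reductase inhibition read as reduced incorporation of sodium [14C]acetate into cholesterol; IC50 values varied somewhat between cell batches. Assay system as in the preceding paper.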

[3] = tested on: Rattus norvegicus; assay: Inhibition of hepatic cholesterol de novo synthesis in male rats after po administration; values are per cent of control
[4] = target: T3, 3-hydroxy-3-methylglutaryl-coenzyme A reductase (Homo sapiens, UniProt P04035); assay: Inhibition of cellular HMG-CoA reductase in cultures of hepatic cells (HEP G2, a human hepatoma cell line); format: cell-based; method in brief: as §1
T3 sequence (P04035 whole entry): T2 sequence (whole entry)

[5] = target: T4, 3-hydroxy-3-methylglutaryl-coenzyme A reductase (Rattus norvegicus, UniProt P51639); assay: In vitro inhibition of HMG-CoA reductase of rat liver
T4 sequence (P51639 whole entry): T1 sequence (whole entry)

[6] = tested on: Oryctolagus cuniculus; assay: Percent decrease in total plasma cholesterol in rabbit was determined after oral administration of a dose of 20 mg/kg for 10 days; format: functional; design: scale not given: the % may be the effect or the level left
Method in brief: (§2)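 Normally fed normolipemic rabbits given oral doses repeatedly (20 mg/kg for 10 days, n = 6; 10 mg/kg for 6 days, n = 4); total plasma cholesterol decrease expressed as percent.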

[7] = tested on: Rattus norvegicus; assay: Inhibition of hepatic cholesterol de novo synthesis in male rats after po administration, relative to mevinolin; format: functional
Method in brief: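 Male rats dosed orally. […] Dose 5 mg/kg bw for lactone form, optically pure; 10 mg/kg bw for racemic sodium salts. Potency expressed against optically pure mevinolin tested under the same conditions.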

[8] = tested on: Canis familiaris; assay: Percent increase in plasma HDL-cholesterol in dog was determined after oral administration of a dose of 20 mg/kg for 14 days; format: functional, Canis lupus familiaris
Method in brief: (§3)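 Normally fed male beagle dogs (n = 4) given drug orally each day (20 mg/kg for 14 days or 10 mg/kg for 19 days); plasma LDL- and HDL-cholesterol followed as percent change.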

[9] = tested on: Canis familiaris; assay: Percent decrease in plasma LDL-cholesterol in dog was determined after oral administration of a dose of 20 mg/kg for 14 days; format: functional, Canis lupus familiaris; design: scale not given: the % may be the effect or the level left; method in brief: as §3
[10] = tested on: Rattus norvegicus; assay: Inhibition of hepatic cholesterol de novo synthesis in male rats after po administration,; values are per cent of control
[11] = tested on: Canis familiaris; assay: Percent increase in plasma HDL-cholesterol in dog was determined after oral administration of a dose of 10 mg/kg for 19 days; format: functional, Canis lupus familiaris; method in brief: as §3
[12] = tested on: Oryctolagus cuniculus; assay: Percent decrease in total plasma cholesterol in rabbit was determined after oral administration of a dose of 10 mg/kg for 6 days; format: functional; design: scale not given: the % may be the effect or the level left; method in brief: as §2
[13] = tested on: Canis familiaris; assay: Percent decrease in plasma LDL-cholesterol in dog was determined after oral administration of a dose of 10 mg/kg for 19 days; format: functional, Canis lupus familiaris; design: scale not given: the % may be the effect or the level left; method in brief: as §3

| SMILES | Relative potency [1] | Relative potency [2] | IC50 [4] [nM] | IC50 [5] [nM] | also measured |
| --- | --- | --- | --- | --- | --- |
| CC(C)c1c(CC[C@@H](O)C[C@@H](O)CC(=O)O)c(-c2ccc(F)cc2)cn1C(C)C (racemic) | 42 | 2500 | – | – | – |
| CC(C)c1c(CC[C@@H](O)C[C@@H](O)CC(=O)[O-])c(-c2ccc(F)cc2)cn1C1CCCCC1.[Na+] | – | – | – | – | level, % of control [3]: 6% |
| Cc1c(-c2ccc(F)cc2)c(CC[C@@H](O)C[C@@H](O)CC(=O)O)c(C(C)C)n1-c1ccccc1 (racemic) [listing 1 of 2 here] | 149 | – | – | – | – |
| Cc1c(CC[C@@H](O)C[C@@H](O)CC(=O)O)c(-c2ccc(F)cc2)c(C)n1-c1ccccc1 | 11 | 9 | 570 | 70 | – |
| Cc1c(/C=C/[C@@H](O)C[C@@H](O)CC(=O)O)c(-c2ccc(F)cc2)c(C)n1-c1ccccc1 | 3 | 1 | 5000 | 250 | – |
| CC(C)c1c(CCC(O)CC(O)CC(=O)[O-])c(-c2ccc(F)cc2)cn1-c1ccccc1.[Na+] (racemic) | 128 | > 500 | < 10 | 6 | level, % of control [3]: 5.6%; Activity [6]: 34%; Relative potency [7]: 250; Activity [8]: 14%; Activity [9]: 48% |
| CC(C)c1c(/C=C/[C@H](O)C[C@@H](O)CC(=O)O)c(-c2ccc(F)cc2)cn1C1CCCCC1 | 12 | 47 | 106 | 69 | – |
| CC[C@H](C)C(=O)O[C@H]1C[C@@H](C)C=C2C=C[C@H](C)[C@H](CC[C@@H]3C[C@@H](O)CC(=O)O3)[C@H]21 [LOVASTATIN] | – | – | – | – | level, % of control [10]: 14%; Activity [11]: 2%; Activity [12]: 25%; Activity [13]: -18% |
| CC(C)c1c(CC[C@@H](O)C[C@@H](O)CC(=O)O)c(-c2ccc(F)cc2)cn1C(C)C [listing 1 of 2 here] | – | – | – | 9 | – |
| CC(C)c1c(CC[C@@H](O)C[C@@H](O)CC(=O)O)c(-c2ccc(F)cc2)cn1-c1ccccc1 | 257 | – | – | 3 | – |
| CC(C)c1c(/C=C/[C@@H](O)C[C@@H](O)CC(=O)[O-])c(-c2ccc(F)cc2)cn1-c1ccccc1.[Na+] | – | – | – | – | level, % of control [3]: 5.5% |
| Cc1c(CC[C@@H](O)C[C@@H](O)CC(=O)O)c(-c2ccc(F)cc2)cn1C(C)C | 9 | 19 | 270 | 100 | – |
| Cc1c(/C=C/[C@@H](O)C[C@@H](O)CC(=O)O)c(-c2ccc(F)cc2)cn1C(C)C | 2 | 1 | 6000 | 330 | – |
| Cc1c(-c2ccc(F)cc2)c(CC[C@@H](O)C[C@@H](O)CC(=O)O)c(C(C)C)n1-c1ccccc1 [listing 1 of 2 here] | – | – | – | 2.5 | – |
| Cc1c(-c2ccc(F)cc2)c(CC[C@@H](O)C[C@@H](O)CC(=O)O)c(C(C)C)n1-c1ccccc1 [listing 2 of 2 here] | 300 | – | – | – | – |
| Cc1c(-c2ccc(F)cc2)c(CC[C@@H](O)C[C@@H](O)CC(=O)O)c(C(C)C)n1-c1ccccc1 (racemic) [listing 2 of 2 here] | – | – | – | 5 | – |
| CC(C)c1c(CC[C@@H](O)C[C@@H](O)CC(=O)O)c(-c2ccc(F)cc2)cn1C(C)C [listing 2 of 2 here] | 85 | – | – | – | – |
| CC(C)c1c(CC[C@@H](O)C[C@@H](O)CC(=O)[O-])c(-c2ccc(F)cc2)cn1C(C)C.[Na+] (racemic) | – | – | 2 | 18 | level, % of control [3]: 9%; Activity [12]: 42%; Relative potency [7]: 156 |
